According to ChEMBL document CHEMBL2086383, “Antitumor agents. 293. Nontoxic dimethyl-4,4'-dimethoxy-5,6,5',6'-dimethylenedioxybiphenyl-2,2'-dicarboxylate (DDB) analogues chemosensitize multidrug-resistant cancer cells to clinical anticancer drugs” (J Med Chem, 2012):
The source made the active and inactive calls. The rule behind the calls is not given here.

Legend:
Assay type in all cases: cell-based
KBVIN [1] = assay: Inhibition of P-gp-mediated multidrug-resistance in human KBVIN cells assessed as fold decrease in doxorubicin IC50 for cytotoxic activity at 10 uM after 72 hrs by SRB assay relative to control
Method in brief: (§1)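 KBvin cells were exposed to graded concentrations of anticancer drug (doxorubicin, paclitaxel or vincristine), alone or with 10 μM test compound, for 72 h. Growth was read by SRB assay. IC50 was found by log-linear interpolation. Reversal fold = IC50 (drug alone) / IC50 (drug + compound). Verapamil was the positive control. Each experiment was run at least three times.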

KBVIN [2] = assay: Inhibition of P-gp-mediated multidrug-resistance in human KBVIN cells assessed as fold decrease in vincristine IC50 for cytotoxic activity at 10 uM after 72 hrs by SRB assay relative to control; method in brief: as §1
KBVIN [3] = assay: Inhibition of P-gp-mediated multidrug-resistance in human KBVIN cells assessed as paclitaxel-induced cytotoxicity at 10 uM after 72 hrs by SRB assay; method in brief: as §1
KBVIN [4] = assay: Inhibition of P-gp-mediated multidrug-resistance in human KBVIN cells assessed as doxorubicin-induced cytotoxicity at 10 uM after 72 hrs by SRB assay; method in brief: as §1
[5] = molecular target: T1, ATP-dependent translocase ABCB1 (Homo sapiens, UniProt P08183); assay: Inhibition of P-gp over expressed in human multidrug-resistant KBVIN cells assessed as intracellular accumulation of doxorubicin at 10uM after 3 hrs by fluorescence microplate reader analysis relative to control
T1 sequence (P08183 whole entry): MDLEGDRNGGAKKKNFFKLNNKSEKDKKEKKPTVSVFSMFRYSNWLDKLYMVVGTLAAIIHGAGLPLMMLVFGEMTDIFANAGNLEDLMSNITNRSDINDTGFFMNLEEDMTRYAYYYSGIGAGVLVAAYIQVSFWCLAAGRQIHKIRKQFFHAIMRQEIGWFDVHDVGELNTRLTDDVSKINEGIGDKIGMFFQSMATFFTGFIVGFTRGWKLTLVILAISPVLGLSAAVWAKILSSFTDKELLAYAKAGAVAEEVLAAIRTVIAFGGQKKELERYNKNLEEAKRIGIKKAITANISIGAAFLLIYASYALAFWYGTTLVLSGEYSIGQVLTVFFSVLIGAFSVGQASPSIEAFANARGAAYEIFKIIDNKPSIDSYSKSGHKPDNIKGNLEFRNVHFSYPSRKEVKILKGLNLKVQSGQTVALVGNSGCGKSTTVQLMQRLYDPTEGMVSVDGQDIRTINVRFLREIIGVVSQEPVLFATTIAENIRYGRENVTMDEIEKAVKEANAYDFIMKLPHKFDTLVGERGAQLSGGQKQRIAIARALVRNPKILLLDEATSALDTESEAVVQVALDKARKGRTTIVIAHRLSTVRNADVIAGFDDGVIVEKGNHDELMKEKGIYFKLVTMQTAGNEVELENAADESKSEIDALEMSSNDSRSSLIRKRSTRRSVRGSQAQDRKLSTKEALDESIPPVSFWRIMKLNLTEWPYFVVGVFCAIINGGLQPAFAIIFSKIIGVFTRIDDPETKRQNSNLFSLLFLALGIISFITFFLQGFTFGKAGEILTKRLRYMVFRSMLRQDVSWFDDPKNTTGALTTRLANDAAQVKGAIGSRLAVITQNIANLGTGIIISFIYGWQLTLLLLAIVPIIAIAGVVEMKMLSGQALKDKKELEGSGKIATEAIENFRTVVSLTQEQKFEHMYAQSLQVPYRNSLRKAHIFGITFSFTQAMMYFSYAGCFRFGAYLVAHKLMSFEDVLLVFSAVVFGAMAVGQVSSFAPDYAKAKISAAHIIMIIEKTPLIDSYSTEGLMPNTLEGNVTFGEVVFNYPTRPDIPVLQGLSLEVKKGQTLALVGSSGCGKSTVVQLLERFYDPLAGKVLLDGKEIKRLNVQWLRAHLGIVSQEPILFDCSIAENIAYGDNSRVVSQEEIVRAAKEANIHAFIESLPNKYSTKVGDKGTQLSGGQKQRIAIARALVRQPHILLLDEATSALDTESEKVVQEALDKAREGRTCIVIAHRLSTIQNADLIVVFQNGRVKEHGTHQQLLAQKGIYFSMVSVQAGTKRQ
Method in brief: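 KBvin cells at 5 × 10^3/well were pretreated with compound for 1 h, then given doxorubicin (10 μM final) for 3 h. Cells were washed with ice-cold PBS and lysed in 1% SDS/PBS. Verapamil or CsA served as positive control.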

KBVIN [6] = assay: Inhibition of P-gp-mediated multidrug-resistance in human KBVIN cells assessed as fold decrease in paclitaxel IC50 for cytotoxic activity at 10 uM after 72 hrs by SRB assay relative to control; method in brief: as §1
KBVIN [7] = assay: Inhibition of P-gp-mediated multidrug-resistance in human KBVIN cells assessed as vincristine-induced cytotoxicity at 10 uM after 72 hrs by SRB assay; method in brief: as §1
DU-145 = assay: Antiproliferative activity against human DU145 cells after 72 hrs by SRB assay; conditions: for IC50: Homo sapiens, DU-145, 72 h
Method in brief: (§2)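 SRB assay. Cells at 3–5 × 10^3/well were exposed to a range of sample concentrations for 72 h. They were fixed in 50% TCA for 30 min, stained with 0.04% SRB for 30 min, and the dye was dissolved in 10 mM Tris base. Absorbance read at 515 nm. Medium was RPMI 1640 with 10% FBS at 37 °C, 5% CO2. KBvin cells were kept in 100 nM vincristine.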

KB = assay: Antiproliferative activity against human KB cells after 72 hrs by SRB assay; conditions: for IC50: Homo sapiens, KB; method in brief: as §2
A549 = assay: Antiproliferative activity against human A549 cells after 72 hrs by SRB assay; conditions: for IC50: Homo sapiens, A549, 72 h; method in brief: as §2
NIH3T3 [8] = assay: Inhibition of human P-gp-mediated multidrug-resistance in mouse NIH3T3 MDR cells assessed as potentiation of in vincristine-induced cytotoxic activity at 10 uM after 72 hrs by SRB assay; conditions: Mus musculus cells expressing human P-gp
NIH3T3 [9] = assay: Inhibition of human P-gp-mediated multidrug-resistance in mouse NIH3T3 MDR cells assessed as potentiation of in paclitaxel-induced cytotoxic activity at 10 uM after 72 hrs by SRB assay; conditions: human P-gp expressed in mouse cells
[10] = (§3) Inhibition of P-gp-mediated multidrug-resistance in human KBVIN cells assessed as paclitaxel-induced cytotoxicity after 72 hrs by SRB assay
Method in brief: (§4)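 KBvin cells were cultured with 100 nM paclitaxel plus a range of compound concentrations. Growth was read by SRB, and the EC50 of reversal was derived. Verapamil was the comparator.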

KBVIN [11] = assay: as §3; method in brief: as §4
[12] = Antiproliferative activity against human multidrug-resistant KBVIN cells after 72 hrs by SRB assay; conditions: for IC50: Homo sapiens, KBVIN; method in brief: as §2
[13] = molecular target: T1, ATP-dependent translocase ABCB1; assay: Inhibition of P-gp over expressed in human multidrug-resistant KBVIN cells after 10 mins by calcein AM accumulation assay
Method in brief: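 KBvin cells at 5 × 10^3/well were pretreated with samples for 1 h, then given calcein-AM (1 μM final) for 10 min. Cells were washed with ice-cold PBS and lysed in 1% SDS/PBS. Calcein fluorescence read at Ex 494/Em 517 nm. Verapamil or CsA served as positive control.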

KBVIN [14] = assay: Inhibition of P-gp-mediated multidrug-resistance in human KBVIN cells assessed as […] of paclitaxel-induced cell survival rate at 10 uM after 72 hrs by SRB assay

| SMILES | IC50 (DU-145) | IC50 (KB) | IC50 (A549) | IC50 [12] | inhibition (KBVIN [14]) | further results |
| --- | --- | --- | --- | --- | --- | --- |
| COc1ccc(CCN(C)CCCC(C#N)(c2ccc(OC)c(OC)c2)C(C)C)cc1OC (centres undefined) |  |  |  |  |  | fold change (FC) (KBVIN [1]): 9; fold change (FC) (KBVIN [2]): 109; Activity (KBVIN [3]): Active; Activity (KBVIN [4]): Active; fold change (FC) [5]: 1.2; fold change (FC) (KBVIN [6]): 31; Activity (KBVIN [7]): Active |
| CCCCCCCCCCCC(=O)OCc1cc(OC)c2c(c1-c1c(COC(=O)CCCCCCCCCCC)cc(OC)c3c1OCO3)OCO2 | > 100 µM | > 100 µM | > 100 µM | > 100 µM | inactive |  |
| COC(=O)c1c(Br)c(OC)c2c(c1-c1c3c(c(OC)c(Br)c1C(=O)OC)OCO3)OCO2 | > 100 µM | > 100 µM | > 100 µM | > 100 µM | inactive |  |
| COc1cc(COC(=O)c2ccc3ccccc3n2)c(-c2c(COC(=O)c3ccc4ccccc4n3)cc(OC)c3c2OCO3)c2c1OCO2 |  |  |  |  | Active | Activity (DU-145; human, du-145, 72 h): Toxic; Activity (KB; human, kb): Toxic; Activity (A549; human, a549, 72 h): Toxic; Activity ([12]; human, kbvin): Toxic |
| COc1cc(COC(=O)c2ccc3c(c2)OCO3)c(-c2c(COC(=O)c3ccc4c(c3)OCO4)cc(OC)c3c2OCO3)c2c1OCO2 | > 100 µM | > 100 µM | > 100 µM | > 100 µM | inactive |  |
| COc1c(Br)c(CO)c(-c2c(CO)c(Br)c(OC)c3c2OCO3)c2c1OCO2 | > 100 µM | > 100 µM | > 100 µM | > 100 µM | inactive |  |
| COc1c(Br)c(CO)c(-c2c3c(c(OC)c(Br)c2C(=O)O)OCO3)c2c1OCO2 | > 100 µM | > 100 µM | > 100 µM | > 100 µM | inactive |  |

Continued, in another order:

| IC50 (DU-145) | IC50 (KB) | IC50 (A549) | SMILES | IC50 [12] | inhibition (KBVIN [14]) | further results |
| --- | --- | --- | --- | --- | --- | --- |
| > 100 µM | > 100 µM | > 100 µM | COc1cc(C(=O)OCc2cc(OC)c3c(c2-c2c(COC(=O)c4cc(OC)c(OC)c(OC)c4)cc(OC)c4c2OCO4)OCO3)cc(OC)c1OC | > 100 µM |  | fold change (FC) (KBVIN [1]): 23; fold change (FC) (KBVIN [2]): 566; inhibition (NIH3T3 [8]): Active; inhibition (NIH3T3 [9]): Active; Activity (KBVIN [3]): Active; EC50 [10]: 1.87 µM; inhibition (KBVIN [11]): Dose-dependent effect; Activity (KBVIN [4]): Active; fold change (FC) [5]: 1.2; fold change (FC) (KBVIN [6]): 222; Activity (KBVIN [7]): Active; inhibition (INH) [13]: Dose-dependent effect |
| > 100 µM | > 100 µM | > 100 µM | COc1cc(COC(=O)C(C)(C)C)c(-c2c(COC(=O)C(C)(C)C)cc(OC)c3c2OCO3)c2c1OCO2 | > 100 µM |  | fold change (FC) (KBVIN [1]): 46; fold change (FC) (KBVIN [2]): 349; inhibition (NIH3T3 [8]): Active; inhibition (NIH3T3 [9]): Active; Activity (KBVIN [3]): Active; EC50 [10]: 2.81 µM; inhibition (KBVIN [11]): Dose-dependent effect; Activity (KBVIN [4]): Active; fold change (FC) [5]: 1.2; fold change (FC) (KBVIN [6]): 37; Activity (KBVIN [7]): Active; inhibition (INH) [13]: Dose-dependent effect |
| > 100 µM | > 100 µM | > 100 µM | COc1c2c(c3c(c1Br)c(=O)oc(=O)c1c(Br)c(OC)c4c(c13)OCO4)OCO2 | > 100 µM | inactive |  |
| > 100 µM | > 100 µM | > 100 µM | COc1cc(COC(=O)CCC(=O)O)c(-c2c(COC(=O)CCC(=O)O)cc(OC)c3c2OCO3)c2c1OCO2 | > 100 µM | inactive |  |
| > 100 µM | > 100 µM | > 100 µM | COC(=O)c1c(I)c(OC)c2c(c1-c1c3c(c(OC)c(I)c1C(=O)OC)OCO3)OCO2 | > 100 µM | inactive |  |
